According to ChEMBL document CHEMBL4393719, “Tetrahydro-3-benzazepines with fluorinated side chains as NMDA and σ1 receptor antagonists: Synthesis, receptor affinity, selectivity and antiallodynic activity” (Eur J Med Chem, 2019):
pEC50, pIC50, pKi: −log10 of the molar value. Calls of active or inactive are those of the source.

Columns and labels:
[1] = Displacement of [3H] ifenprodil from GluN2B/GluN1a (unknown origin) expressed in mouse L(tk-) cell membranes incubated for 120 mins by scintillation counting method; set-up: species or system Homo sapiens
How it was run: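 Membranes from mouse L(tk-) cells co-transfected with dexamethasone-inducible GluN1a/GluN2B (1:5), induced 24 h with 4 μM dexamethasone plus 4 μM ketamine.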

[2] = target: Sigma non-opioid intracellular receptor 1 (Cavia porcellus, UniProt Q60492); assay type: cell membranes;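 further: radioligand displacement of [3H]-(+)-pentazocine from guinea pig brain cortex membranes, 120 min incubation, bound radioactivity read by scintillation counting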
[3] = target: T1, Sigma intracellular receptor 2 (Rattus norvegicus, UniProt Q5U3Y7); experiment: Displacement of [3H]-di-o-tolylguanidine from sigma2 receptor in rat liver membranes incubated for 120 mins by scintillation counting method; assay type: cell membranes
T1 sequence (Q5U3Y7 whole entry): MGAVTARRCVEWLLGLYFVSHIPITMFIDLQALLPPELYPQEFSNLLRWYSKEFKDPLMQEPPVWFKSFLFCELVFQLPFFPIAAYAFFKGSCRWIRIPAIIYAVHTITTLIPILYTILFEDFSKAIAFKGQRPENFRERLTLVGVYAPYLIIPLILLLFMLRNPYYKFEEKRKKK

Sus scrofa = species on record: Sus scrofa; conditions: at 1 µM
[4] = Selectivity ratio of Ki for sigma2 receptor in rat liver membranes to ratio of Ki for GluN2B/GluN1a (unknown origin) expressed in mouse L(tk-) cell membranes; assay type: cell-based
[5] = Selectivity ratio of Ki for sigma1 receptor in guinea pig brain cortex membranes to ratio of Ki for GluN2B/GluN1a (unknown origin) expressed in mouse L(tk-) cell membranes; assay type: cell-based
Mus musculus = experiment: Antiallodynic activity in CD-1 mouse model of capsaicin-induced mechanical allodynia assessed as increase in paw withdrawal threshold at 32 mg/kg, sc administered 30 mins before capsaicin addition and measured after 15 mins by von-Frey test; assay type: functional, organism-based
How it was run: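 Female CD-1 mice given compound or HPMC vehicle sc 30 min before intraplantar capsaicin (1 µg in 20 µL, 1% DMSO). 15 min later, electronic von Frey punctate stimulus (0.5 g) at least 5 mm from injection site; paw withdrawal latency, three trials 30 s apart, 50 s cutoff. % antiallodynic effect = [(LTD−LTS)/(CT−LTS)]×100; 6-8 mice per group, ANOVA with Bonferroni.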

Mu-type opioid receptor [6] = target: T2, Mu-type opioid receptor (Homo sapiens, UniProt P35372); experiment: Displacement of [3H]DAMGO from human MOR expressed in CHO-K1 cells membranes after 60 mins by micro beta scintillation counting method; assay type: cell membranes
How it was run: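 Human MOR in CHO-K1 membranes (20 µg) with 1 nM [3H]DAMGO in 50 mM Tris-HCl, 5 mM MgCl2, pH 7.4, 27 °C for 60 min. Test compound at five concentrations; 10 µM naloxone defines nonspecific binding. Filtered, washed thrice with ice-cold 10 mM Tris-HCl, counted by liquid scintillation.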

[7] = target: Delta-type opioid receptor (Homo sapiens, UniProt P41143); experiment: Inhibition of DOR (unknown origin)
[8] = target: Kappa-type opioid receptor (Homo sapiens, UniProt P41145); experiment: Inhibition of KOR (unknown origin)
Mu-type opioid receptor [9] = target: T2, Mu-type opioid receptor; experiment: Agonist activity at MOR (unknown origin) by cAMP assay; assay type: functional
[10] = target: Voltage-gated inwardly rectifying potassium channel KCNH2 (Homo sapiens, UniProt Q12809); experiment: Inhibition of human ERG expressed in CHO cells at -80 mV holding potential by automated patch clamp electrophysiology assay; assay type: cell-based
[11] = target: Sodium-dependent serotonin transporter (Homo sapiens) (UniProt P31645); experiment: Displacement of [3H]imipramine from human serotonin transporter at 1 uM after 30 mins by scintillation counting method relative to control
How it was run: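 Human SERT-enriched membranes (3.5 μg) incubated 30 min at 27 °C with 3 nM [3H]imipramine in Tris-HCl/120 mM NaCl/5 mM KCl pH 7.4, 0.1% DMSO; 200 μM imipramine for nonspecific binding. Compound at 1 μM; displacement after filtration.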

[12] = target: Sodium-dependent noradrenaline transporter (Homo sapiens) (UniProt P23975); experiment: Displacement of [3H]nisoxetine from recombinant human norepinephrine transporter at 1 uM after 60 mins by scintillation counting method relative to control
How it was run: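 Human NET-enriched membranes (1 μg), 5 nM [3H]nisoxetine in 50 mM Tris-HCl, 120 mM NaCl, 5 mM KCl, pH 7.4, 1% DMSO final; 60 min at 4 °C; 10 μM desipramine for nonspecific binding. Single 1 μM compound; filtration, displacement of radioligand.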

[13] = target: 5-hydroxytryptamine receptor 1A (Homo sapiens) (UniProt P08908); experiment: Displacement of [3H]8-OH-DPAT from human 5HT1A receptor at 1 uM incubated for 2 hrs scintillation counting method relative to control
How it was run: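 Human 5-HT1A-enriched membranes (10 μg), 2 nM [3H]-8-OH-DPAT, 50 mM Tris-HCl/5 mM MgCl2 pH 7.4, 0.1% DMSO final, 2 h at 37 °C; 10 μM 5-HT for nonspecific binding. Compound at 1 μM; radioligand displacement read after GF/C filtration.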

[14] = target: 5-hydroxytryptamine receptor 2B (Homo sapiens) (UniProt P41595); experiment: Displacement of [3H]-LSD from recombinant human 5HT2B receptor at 1 uM after 30 mins by scintillation counting method relative to control
How it was run: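 Human 5-HT2B-enriched membranes (5 µg), 1 nM [3H]LSD in 50 mM Tris-HCl, 4 mM CaCl2, 1% ascorbic acid, pH 7.4, 0.1% DMSO; 30 min, 37 °C; 50 µM 5-HT for nonspecific binding. Single 1 µM compound concentration; displacement after filtration.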

[15] = target: Alpha-1A adrenergic receptor (Homo sapiens) (UniProt P35348); experiment: Displacement of [3H]prazosin from human adrenergic alpha1A receptor at 1 uM after 90 mins by scintillation counting method relative to control
How it was run: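 α1A adrenoceptor-enriched human membranes (10 µg), 0.2 nM [3H]prazosin in 50 mM HEPES, 5 mM MgCl2, 1 mM CaCl2, 0.2% BSA, pH 7.4; 90 min at 25 °C; 1 µM prazosin for nonspecific binding. Compound tested at 1 µM; bound ligand collected by filtration.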

[16] = target: Histamine H1 receptor (Homo sapiens) (UniProt P35367); experiment: Displacement of [3H]pyrilamine from human recombinant histamine H1 receptor at 1 uM after 90 mins by scintillation counting method relative to control
How it was run: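 Human H1 receptor-enriched membranes (25 μg) with 2.4 nM [3H]pyrilamine in Na+/K+ phosphate buffer pH 7.4, 0.1% DMSO, 90 min, 25 °C; 10 μM triprolidine for nonspecific binding. Single 1 μM test concentration; filtration-based readout of displacement.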

[17] = Drug metabolism in human liver microsomes at 1 uM incubated for 1 hr in presence of NADPH by UPLC-MS analysis; assay type: ADME, Microsome; conditions: read-out: Drug metabolism
How it was run: (§1)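 Liver microsomes, compound 1 µM, 37 °C for 1 h in 50 mM Na/K phosphate pH 7.4, 3 mM MgCl2, NADPH-regenerating system, CYP 0.3 nmol/mL. Aliquots at 0, 10, 20, 40, 60 min quenched with cold acetonitrile, supernatants by UPLC-MS/MS; % parent remaining at end reported. Terfenadine as positive control.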

[18] = Drug metabolism in mouse liver microsomes at 1 uM incubated for 1 hr in presence of NADPH by UPLC-MS analysis; assay type: ADME, Microsome; conditions: read-out: Drug metabolism; how it was run: as §1
[19] = Drug metabolism in rat liver microsomes at 1 uM incubated for 1 hr in presence of NADPH by UPLC-MS analysis; assay type: ADME, Microsome; conditions: read-out: Drug metabolism; how it was run: as §1
CYP2D6 = CYP2D6 (Homo sapiens, UniProt P10635); experiment: Inhibition of recombinant human CYP2D6 at 1 uM by fluorescence probe substrate-based flurometric analysis; assay type: ADME
HepG2 [20] = experiment: Cytotoxicity against human HepG2 assessed as reduction in cell viability at 1 to 100 uM after 20 hrs by MTT assay; assay type: cell-based; conditions: hepg2, 20 h
How it was run: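 HepG2 cells, 3 x 10^4/well, grown 24 h in MEM/10% FBS, then exposed 20 h in serum-free medium to compound at 1, 10, 100 µM (from DMSO solutions). MTT 0.5 mg/mL for 4 h, formazan dissolved in DMSO, OD 550 nm. IC50 taken as lowest concentration giving ≥50% cytotoxicity versus untreated cells; duplicates in two assays (n = 4).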

HepG2 [21] = experiment: Cytotoxicity against human HepG2 assessed as reduction in cell viability at 1 to 100 uM after 20 hrs by neutral red uptake assay; assay type: cell-based; conditions: hepg2, 20 h
How it was run: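 HepG2 seeded 3 x 10^4/well, 24 h, then 20 h serum-free exposure at 1, 10 or 100 µM. Neutral red 50 µg/mL for 3 h, washed, dye extracted with 50% ethanol/1% acetic acid, OD 550 nm. IC50 assigned as lowest concentration reaching ≥50% cytotoxicity against untreated cells; n = 4 (duplicate, two assays).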

[22] = target: Sodium-dependent dopamine transporter (Homo sapiens) (UniProt Q01959); experiment: Displacement of [3H]GBR12935 from human DAT at 1 uM after 120 mins by scintillation counting method relative to control
How it was run: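 DAT-enriched human membranes (5 µg), 2 nM [3H]GBR12935 in 50 mM Tris-HCl/100 mM NaCl pH 7.4, 0.1% DMSO, 120 min at 4 °C; 10 µM GBR12909 for nonspecific binding. Compound at 1 µM; displacement measured after filtration.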

[23] = Stability of compound in aqueous HCl solution at pH 2 after 24 hrs by HPLC analysis; assay type: physicochemical; conditions: buffer, pH 2, 24 h
How it was run: (§2)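 Compound (25 μL of 10 mM DMSO stock) added to 1 mL aqueous buffered solution, pH 2 or pH 7.4, stirred 24 h at room temperature, analyzed by HPLC-MS; deemed stable if peak area remained 95–105%.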

[24] = Stability of compound in phosphate buffer at pH 7.4 after 24 hrs by HPLC analysis; assay type: physicochemical; conditions: pH 7.4, 24 h; how it was run: as §2

Chain of Sigma non-opioid intracellular receptor 1 (Q60492 whole entry): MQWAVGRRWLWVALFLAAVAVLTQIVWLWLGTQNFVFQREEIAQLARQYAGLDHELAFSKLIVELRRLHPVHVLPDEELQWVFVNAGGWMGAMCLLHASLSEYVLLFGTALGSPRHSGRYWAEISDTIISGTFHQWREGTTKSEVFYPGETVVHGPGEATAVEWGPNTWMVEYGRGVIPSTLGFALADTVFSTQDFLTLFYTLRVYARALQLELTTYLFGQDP
T2 sequence (P35372 whole entry): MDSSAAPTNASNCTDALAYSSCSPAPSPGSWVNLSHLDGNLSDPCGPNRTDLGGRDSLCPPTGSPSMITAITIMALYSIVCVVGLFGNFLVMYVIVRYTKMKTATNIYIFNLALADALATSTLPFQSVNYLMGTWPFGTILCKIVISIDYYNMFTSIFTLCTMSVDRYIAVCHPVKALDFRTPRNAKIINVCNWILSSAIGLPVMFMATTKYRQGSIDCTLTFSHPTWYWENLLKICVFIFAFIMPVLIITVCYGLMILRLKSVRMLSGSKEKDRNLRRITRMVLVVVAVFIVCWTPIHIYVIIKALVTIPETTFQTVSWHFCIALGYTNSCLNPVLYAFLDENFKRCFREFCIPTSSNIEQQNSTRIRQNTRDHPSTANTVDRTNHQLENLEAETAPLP
Chain of Sodium-dependent dopamine transporter (Homo sapiens) (Q01959 whole entry): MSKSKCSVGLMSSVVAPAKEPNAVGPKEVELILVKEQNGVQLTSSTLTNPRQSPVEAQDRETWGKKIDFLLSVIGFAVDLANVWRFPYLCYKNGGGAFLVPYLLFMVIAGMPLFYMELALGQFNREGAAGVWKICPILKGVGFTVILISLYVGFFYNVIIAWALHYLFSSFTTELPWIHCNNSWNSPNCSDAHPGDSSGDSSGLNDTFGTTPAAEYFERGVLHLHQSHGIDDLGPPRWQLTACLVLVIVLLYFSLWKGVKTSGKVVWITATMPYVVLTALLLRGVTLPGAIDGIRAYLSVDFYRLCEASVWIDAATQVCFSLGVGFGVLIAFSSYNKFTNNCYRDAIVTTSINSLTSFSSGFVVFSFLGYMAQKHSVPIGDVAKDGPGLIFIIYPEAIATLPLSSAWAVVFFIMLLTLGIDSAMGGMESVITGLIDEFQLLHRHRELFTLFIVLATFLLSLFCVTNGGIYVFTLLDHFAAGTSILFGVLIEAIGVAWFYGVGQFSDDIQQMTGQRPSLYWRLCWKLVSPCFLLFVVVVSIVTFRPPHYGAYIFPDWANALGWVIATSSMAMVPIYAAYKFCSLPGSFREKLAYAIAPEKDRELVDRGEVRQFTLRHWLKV
Chain of Kappa-type opioid receptor (P41145 whole entry): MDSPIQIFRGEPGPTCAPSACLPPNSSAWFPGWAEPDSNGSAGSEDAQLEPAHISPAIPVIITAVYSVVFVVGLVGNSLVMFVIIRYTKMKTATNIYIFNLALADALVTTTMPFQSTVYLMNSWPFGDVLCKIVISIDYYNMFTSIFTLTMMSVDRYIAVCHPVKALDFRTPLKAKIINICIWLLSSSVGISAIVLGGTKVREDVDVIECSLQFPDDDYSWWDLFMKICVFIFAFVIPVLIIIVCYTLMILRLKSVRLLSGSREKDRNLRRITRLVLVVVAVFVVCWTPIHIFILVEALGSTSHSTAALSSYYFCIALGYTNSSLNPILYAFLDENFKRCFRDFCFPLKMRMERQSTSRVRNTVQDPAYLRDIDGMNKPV
Chain of Sodium-dependent serotonin transporter (Homo sapiens) (P31645 whole entry, looked up): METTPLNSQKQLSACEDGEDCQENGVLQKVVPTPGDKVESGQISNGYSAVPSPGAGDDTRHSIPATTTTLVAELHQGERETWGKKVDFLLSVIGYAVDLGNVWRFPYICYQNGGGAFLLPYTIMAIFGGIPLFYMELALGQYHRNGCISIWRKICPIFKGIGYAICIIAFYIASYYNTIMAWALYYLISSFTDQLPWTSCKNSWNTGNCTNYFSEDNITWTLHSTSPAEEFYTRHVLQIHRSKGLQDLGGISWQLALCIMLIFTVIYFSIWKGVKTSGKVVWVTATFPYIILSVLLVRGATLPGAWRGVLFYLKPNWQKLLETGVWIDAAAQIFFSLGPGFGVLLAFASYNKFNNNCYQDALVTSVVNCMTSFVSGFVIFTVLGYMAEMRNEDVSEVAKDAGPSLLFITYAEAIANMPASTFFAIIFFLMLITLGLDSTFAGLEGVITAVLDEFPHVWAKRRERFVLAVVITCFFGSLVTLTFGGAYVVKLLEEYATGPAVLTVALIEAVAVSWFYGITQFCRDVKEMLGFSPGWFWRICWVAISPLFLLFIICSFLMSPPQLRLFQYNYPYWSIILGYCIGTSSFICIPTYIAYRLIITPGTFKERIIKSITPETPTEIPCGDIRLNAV
Chain of CYP2D6 (P10635 whole entry): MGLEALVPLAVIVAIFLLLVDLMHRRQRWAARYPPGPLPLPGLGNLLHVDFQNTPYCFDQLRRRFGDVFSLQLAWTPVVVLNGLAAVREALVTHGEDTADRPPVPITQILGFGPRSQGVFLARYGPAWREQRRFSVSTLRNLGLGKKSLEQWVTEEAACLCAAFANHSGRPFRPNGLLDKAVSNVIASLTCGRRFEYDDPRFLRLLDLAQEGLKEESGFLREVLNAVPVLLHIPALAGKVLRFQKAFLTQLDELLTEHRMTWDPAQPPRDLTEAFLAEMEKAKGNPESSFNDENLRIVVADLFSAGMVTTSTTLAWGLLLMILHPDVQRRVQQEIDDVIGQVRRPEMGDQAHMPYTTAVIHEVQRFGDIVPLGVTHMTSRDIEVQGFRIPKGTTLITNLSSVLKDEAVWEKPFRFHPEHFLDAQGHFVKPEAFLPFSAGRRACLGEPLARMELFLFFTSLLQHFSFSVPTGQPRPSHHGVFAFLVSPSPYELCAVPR
Chain of Delta-type opioid receptor (P41143 whole entry): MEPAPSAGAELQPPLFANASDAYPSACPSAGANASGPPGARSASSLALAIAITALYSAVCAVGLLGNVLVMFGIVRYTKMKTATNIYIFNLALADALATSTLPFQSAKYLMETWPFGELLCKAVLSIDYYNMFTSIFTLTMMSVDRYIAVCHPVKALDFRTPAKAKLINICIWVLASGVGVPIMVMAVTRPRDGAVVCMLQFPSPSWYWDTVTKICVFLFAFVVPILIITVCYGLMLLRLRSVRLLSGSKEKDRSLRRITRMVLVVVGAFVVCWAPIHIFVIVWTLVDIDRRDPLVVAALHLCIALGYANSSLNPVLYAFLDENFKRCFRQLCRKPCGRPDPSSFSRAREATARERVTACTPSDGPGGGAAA
Chain of Sodium-dependent noradrenaline transporter (Homo sapiens) (P23975 whole entry): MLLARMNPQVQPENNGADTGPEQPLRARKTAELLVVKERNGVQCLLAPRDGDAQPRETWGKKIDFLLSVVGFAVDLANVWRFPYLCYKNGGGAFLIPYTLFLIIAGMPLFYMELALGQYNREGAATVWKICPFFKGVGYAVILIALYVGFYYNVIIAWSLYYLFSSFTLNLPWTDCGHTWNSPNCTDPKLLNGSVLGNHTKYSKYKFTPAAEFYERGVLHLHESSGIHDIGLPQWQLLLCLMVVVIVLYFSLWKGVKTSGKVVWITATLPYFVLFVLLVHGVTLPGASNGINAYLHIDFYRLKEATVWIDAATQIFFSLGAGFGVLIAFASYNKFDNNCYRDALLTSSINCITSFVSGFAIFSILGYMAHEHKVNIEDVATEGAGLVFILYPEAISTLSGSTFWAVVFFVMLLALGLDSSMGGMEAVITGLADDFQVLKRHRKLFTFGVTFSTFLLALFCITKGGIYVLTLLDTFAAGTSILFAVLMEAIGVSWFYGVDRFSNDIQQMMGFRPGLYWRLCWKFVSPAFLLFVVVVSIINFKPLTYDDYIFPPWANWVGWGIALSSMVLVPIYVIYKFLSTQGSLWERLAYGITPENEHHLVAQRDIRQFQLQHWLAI
Chain of Voltage-gated inwardly rectifying potassium channel KCNH2 (Q12809 whole entry): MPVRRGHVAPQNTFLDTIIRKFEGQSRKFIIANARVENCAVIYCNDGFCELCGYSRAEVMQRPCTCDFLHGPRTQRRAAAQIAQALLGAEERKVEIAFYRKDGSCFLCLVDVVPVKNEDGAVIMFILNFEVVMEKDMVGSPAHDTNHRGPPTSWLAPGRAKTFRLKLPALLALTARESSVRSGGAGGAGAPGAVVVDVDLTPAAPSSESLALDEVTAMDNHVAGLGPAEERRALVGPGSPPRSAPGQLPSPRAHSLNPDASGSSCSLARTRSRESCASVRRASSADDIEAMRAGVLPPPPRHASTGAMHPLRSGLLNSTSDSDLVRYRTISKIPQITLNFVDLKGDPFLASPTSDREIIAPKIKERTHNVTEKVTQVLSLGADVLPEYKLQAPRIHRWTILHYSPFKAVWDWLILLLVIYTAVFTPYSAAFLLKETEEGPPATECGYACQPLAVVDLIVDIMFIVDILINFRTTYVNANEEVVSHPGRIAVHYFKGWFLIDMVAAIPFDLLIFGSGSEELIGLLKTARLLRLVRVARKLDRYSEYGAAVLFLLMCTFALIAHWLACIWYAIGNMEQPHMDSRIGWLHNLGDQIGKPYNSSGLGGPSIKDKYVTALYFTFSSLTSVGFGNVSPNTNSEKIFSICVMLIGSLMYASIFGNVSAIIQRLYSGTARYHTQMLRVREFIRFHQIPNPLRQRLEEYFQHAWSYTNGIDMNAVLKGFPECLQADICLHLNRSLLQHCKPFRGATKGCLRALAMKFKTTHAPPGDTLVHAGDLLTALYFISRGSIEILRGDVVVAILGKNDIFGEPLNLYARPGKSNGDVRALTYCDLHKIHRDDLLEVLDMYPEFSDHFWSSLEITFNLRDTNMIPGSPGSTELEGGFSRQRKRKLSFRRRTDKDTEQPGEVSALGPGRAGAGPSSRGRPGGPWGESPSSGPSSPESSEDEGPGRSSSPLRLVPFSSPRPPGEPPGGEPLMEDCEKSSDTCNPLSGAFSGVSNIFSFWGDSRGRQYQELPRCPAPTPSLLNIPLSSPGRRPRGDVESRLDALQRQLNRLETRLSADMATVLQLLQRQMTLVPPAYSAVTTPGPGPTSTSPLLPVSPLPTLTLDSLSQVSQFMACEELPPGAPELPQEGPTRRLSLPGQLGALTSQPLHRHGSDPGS

Row | SMILES | pKi [1] | pKi [2] | pKi [3] | inhibition (Sus scrofa) [%] | other results
1 | COc1ccc2c(c1)CCN(CCCCc1ccccc1)CC2 | 7.26 | 7.96 | 7.25 | 0 | 
2 | OC1CN(CCC(F)Cc2ccccc2)CCc2cc(OCc3ccccc3)ccc21 (stereo unspecified) | 6.09 | 6.74 | 5.74 | 0 | Ratio Ki [4]: 2
3 | Oc1ccc2c(c1)CCN(CCCCc1ccccc1)CC2 | 8.00 | 7.49 | 7.92 |  | Ratio Ki [5]: 2 to 3
4 | Oc1ccc2c(c1)CCN(CCC(F)Cc1ccccc1)CC2 (single isomer, unassigned; (+)) | 7.27 | 8.00 | 7.31 |  | 
5 | OC(CN1CCC(Cc2ccc(F)cc2)CC1)c1ccc(Cl)cc1 (stereo unspecified) [ELIPRODIL] | 7.89 |  |  |  | 
6 | Oc1ccc2c(c1)CCN(CCC(F)Cc1ccccc1)CC2 (racemic) [listing 1 of 2 here] | 7.80 | 7.77 | 7.41 |  | 
7 | COc1ccc2c(c1)CCN(CCC(F)Cc1ccccc1)CC2O (stereo unspecified) | 6.20 | 6.68 | 5.35 | 0 | Ratio Ki [4]: 7
8 | OC1CN(CCCCc2ccccc2)CCc2cc(OCc3ccccc3)ccc21 (stereo unspecified) | 6.30 |  |  |  | Ratio Ki [4]: 2
9 | CN1CCN(CCc2ccc(Cl)c(Cl)c2)CC1 |  |  |  |  | Activity (Mus musculus): Active
10 | COc1ccc2c(c1)CCN(CC(F)CCc1ccccc1)CC2O (stereo unspecified) | 6.30 | 6.23 | 5.10 | 0 | Ratio Ki [4]: 15
11 | Oc1ccc2c(c1)CCN(CCC(F)Cc1ccccc1)CC2 (racemic) [listing 2 of 2 here] |  |  |  | 15 | 
12 | FC(CCN1CCc2ccccc2CC1)Cc1ccccc1 (stereo unspecified) | 7.52 | 8.10 | 7.32 | 0 | pKi (Mu-type opioid receptor [6]): 6.39; pKi [7]: < 6.00; pKi [8]: < 6.00; pEC50 (Mu-type opioid receptor [9]): < 5.00; pIC50 [10]: 5.93; inhibition [11]: < 50%; inhibition [12]: < 50%; inhibition [13]: 72%; inhibition [14]: < 50%; inhibition [15]: < 50%; inhibition [16]: < 50%; metabolised at 1 h, 1 µM [17]: 100%; metabolised at 1 h, 1 µM [18]: 100%; metabolised at 1 h, 1 µM [19]: 100%; inhibition at 1 µM (CYP2D6): 85%; Activity (HepG2 [20]): Toxic; Activity (HepG2 [21]): Toxic; inhibition [22]: < 50%; Stability [23]: Stable; Stability [24]: Stable
13 | FCCOc1ccc2c(c1)CCN(CCC(F)Cc1ccccc1)CC2 (stereo unspecified) | 6.46 | 7.60 | 6.28 |  | 
14 | Oc1ccc2c(c1)CCN(CCCCc1ccccc1)CC2O (stereo unspecified) |  |  |  | 35 | Ratio Ki [5]: 2 to 3
15 | FC(CCOc1ccc2c(c1)CCN(CCC(F)Cc1ccccc1)CC2)Cc1ccccc1 (stereo unspecified) | 6.60 | 6.73 | 6.19 |  | 
16 | OC1CN(CC(F)CCc2ccccc2)CCc2cc(OCc3ccccc3)ccc21 (stereo unspecified) | 6.11 | 6.41 | 5.85 | 0 | Ratio Ki [4]: 2
17 | Oc1ccc2c(c1)CCN(CCC(F)Cc1ccccc1)CC2O (stereo unspecified) | 6.37 | 5.85 | 6.89 | 8 | Ratio Ki [5]: 2 to 3
18 | Oc1ccc2c(c1)CCN(CCC(F)Cc1ccccc1)CC2 (single isomer, unassigned; (-)) | 7.19 | 7.60 | 7.20 |  | 
19 | COc1ccc2c(c1)CCN(CC(F)CCc1ccccc1)CC2 (stereo unspecified) | 6.22 | 6.67 | 6.13 | 0 | 
20 | Oc1ccc2c(c1)CCN(CC(F)CCc1ccccc1)CC2 (stereo unspecified) | 7.07 | 7.15 | 6.82 | 0 | 
21 | FC(CCc1ccccc1)CN1CCc2ccccc2CC1 (stereo unspecified) | 6.62 | 6.97 | 6.48 | 0 | 
